ChEMBL document CHEMBL4680290, “Design, synthesis and biological evaluation of novel chalcone-like compounds as potent and reversible pancreatic lipase inhibitors” (Bioorg Med Chem, 2021)

Key:
[1] = target: T1, Pancreatic triacylglycerol lipase (Sus scrofa, UniProt P00591); test: Inhibition of porcine pancreatic lipase preincubated for 10 mins followed by 4-MUO addition and measured at 60 sec interval for 40 mins by multi plate micro plate reader
T1 sequence (P00591 whole entry): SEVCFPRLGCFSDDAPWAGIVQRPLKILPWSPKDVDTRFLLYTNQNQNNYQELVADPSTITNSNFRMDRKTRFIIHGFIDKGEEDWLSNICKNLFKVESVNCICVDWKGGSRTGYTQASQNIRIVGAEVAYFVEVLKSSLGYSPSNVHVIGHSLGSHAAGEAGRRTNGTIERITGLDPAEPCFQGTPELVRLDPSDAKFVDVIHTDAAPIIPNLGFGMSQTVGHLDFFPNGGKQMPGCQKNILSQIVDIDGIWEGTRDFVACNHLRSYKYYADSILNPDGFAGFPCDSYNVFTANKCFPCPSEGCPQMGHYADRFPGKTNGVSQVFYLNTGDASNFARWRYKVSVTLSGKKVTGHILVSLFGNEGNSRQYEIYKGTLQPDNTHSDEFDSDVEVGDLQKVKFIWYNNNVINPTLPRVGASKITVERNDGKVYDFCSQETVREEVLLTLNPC
Summary of the method: (§1)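 Porcine pancreatic lipase (type II) at 0.01 mg/mL final in 0.1 M citrate phosphate buffer pH 7.4 with inhibitor at various concentrations, vortexed, preincubated 10 min at 37 °C. Reaction started with 4-MUO, and fluorescence of released 4-MU read on a microplate reader. IC50 obtained by nonlinear regression; mean ± SD of triplicates.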

[2] = Inhibition of porcine pancreatic lipase type 2; design: species or system Sus scrofa; summary of the method: as §1
[3] = Metabolic stability in human liver microsomes assessed as half life in Phase II metabolic system at 10 uM measured by LC-UV method; format: ADME, Microsome
Summary of the method: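 Phase II system of human liver preparations, compound at 10 μM final. Remaining compound measured by UFLC-UV on an ODS column (2.1 × 150 mm, 2.2 μm) at 40 °C and 0.4 mL/min, with an acetonitrile / water (0.2% formic acid) gradient, detection at 370 nm. Half-life reported.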

[4] = Metabolic stability in artificial gastrointestinal fluids assessed as half life at 100 uM by LC-UV method
Summary of the method: (§2)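 Artificial gastric or intestinal fluid (800 μL) prewarmed 3 min at 37 °C, then compound added to 100 μM final. Aliquots taken at 0, 0.5, 1, 2 and 4 h and quenched with equal volume of ice-cold acetonitrile. Half-life derived from remaining compound.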

[5] = Metabolic stability in artificial intestinal fluids assessed as half life at 100 uM by LC-UV method; summary of the method: as §2
[6] = target: T1, Pancreatic triacylglycerol lipase; test: Mixed type inhibition of porcine pancreatic lipase using 4MUO as substrate by Lineweaver-Burk plot analysis
Summary of the method: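 Kinetics of porcine pancreatic lipase with varied 4-MUO concentrations and increasing inhibitor doses, otherwise as in the standard assay (0.01 mg/mL enzyme, citrate phosphate pH 7.4, 37 °C, 4-MU fluorescence read-out). Inhibition mode and Ki taken from inhibition kinetic plots and Lineweaver-Burk plots, with a secondary plot of slopes. Nonlinear regression; mean ± SD of triplicates.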

[7] = Metabolic stability in human liver microsomes assessed as half life in Phase I metabolic system at 10 uM measured by LC-UV method; format: ADME, Microsome
Summary of the method: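 Phase I incubation with human liver preparations, compound or testosterone control at 10 μM final. Remaining compound quantified by LC-UV (ODS column, 40 °C, acetonitrile/0.2% formic acid water gradient, 0.4 mL/min, detection 370 nm) to give in vitro half-life.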

SMILES | IC50 [1] [µM] | other results
CC(C)=CCc1c(O)ccc(C(=O)/C=C/c2ccc(O)cc2)c1O [ISOBAVACHALCONE] |  | IC50 [2]: 3.3 µM
CC(C)=CCc1c(O)ccc(C(=O)/C=C/c2ccc(O)cc2O)c1O [MORACHALCONE A] |  | IC50 [2]: 6.2 µM
O=C1/C(=C/c2ccccc2F)Cc2ccc(O)cc21 | > 100 | 
O=C1/C(=C/c2ccc(F)cc2)Cc2ccc(O)cc21 | 32.7 | 
COc1cc(OC)c(/C=C2\Cc3ccc(O)cc3C2=O)c(OC)c1 | 20.7 | 
O=C1/C(=C/c2ccccc2)Cc2ccccc21 |  | IC50 [2]: 22.5 µM
CC(C)=CCc1cc(C(=O)/C=C/c2ccc(O)cc2)c(O)cc1O [BROUSSOCHALCONE B] |  | IC50 [2]: 5.7 µM
O=C1/C(=C/c2ccc(O)cc2)Cc2ccc(O)cc21 | > 100 | 
O=C(/C=C/c1ccccc1)c1ccccc1 [CHALCONE] | 84.4 | 
O=C1/C(=C/c2ccccc2Br)Cc2ccc(O)cc21 | 28.9 | 
COc1ccc2c(c1)C(=O)/C(=C/c1ccc(O)c(OC)c1)C2 | 37.1 | 
O=C1/C(=C/c2ccc(Cl)c(Cl)c2)Cc2ccc(O)cc21 | 75.4 | 
O=c1ccc2ccc(O)cc2o1 [UMBELLIFERONE] |  | half-life at 10 µM [3]: 0.258 h
COc1ccc(/C=C2\Cc3ccc(O)cc3C2=O)c(OC)c1 | 24.8 | 
O=C1/C(=C/c2ccc(Br)cc2)Cc2ccc(O)cc21 | 75.6 | 
COc1cc(OC)c(OC)cc1/C=C1\Cc2ccc(O)cc2C1=O | 35 | 
C=CCCCCCCCCNc1ccc2c(c1)C(=O)/C(=C/c1ccc(O)c(OC)c1)C2 | 84.1 | 
C=CCCCCNc1ccc2c(c1)C(=O)/C(=C/c1ccc(O)c(OC)c1)C2 | 25.1 | 
O=C1/C(=C/c2ccccc2Cl)Cc2ccc(O)cc21 | > 100 | 

Second part, led by results:

IC50 [1] [µM] | SMILES | other results
10.4 | COc1cc(/C=C2\Cc3ccc(O)cc3C2=O)ccc1O | 
14.8 | COc1cc(/C=C2\Cc3ccc(O)cc3C2=O)cc(OC)c1OC | 
0.58 | C=CCCCCCCCCN(CCCCCCCCC=C)c1ccc2c(c1)C(=O)/C(=C/c1ccc(O)c(OC)c1)C2 | 
14.8 | O=C1/C(=C/c2cccc(Br)c2)Cc2ccc(O)cc21 | 
0.68 | COc1cc(/C=C2\Cc3ccc(NCCCCCCCCCCCCO)cc3C2=O)ccc1O | 
12.4 | COc1cc(/C=C2\Cc3ccc(N)cc3C2=O)ccc1O | 
0.83 | COc1cc(/C=C2\Cc3ccc(N(CCC(C)CCCC(C)C)CCC(C)CCCC(C)C)cc3C2=O)ccc1O (stereo unspecified) | 
3.32 | COc1cc(/C=C2\Cc3ccc(N4CCCCC4)cc3C2=O)ccc1O | 
14.9 | O=C1/C(=C/c2ccc(O)cc2)Cc2ccccc21 | 
2.54 | CCCOc1ccc2c(c1)C(=O)/C(=C/c1ccc(O)c(OC)c1)C2 | 
6.94 | COc1cc(/C=C2\Cc3ccccc3C2=O)ccc1O | 
8.61 | COc1cc(/C=C2\Cc3ccc(OC(C)C)cc3C2=O)ccc1O | 
3.5 | COc1cc(/C=C2\Cc3ccc(N4CCCC4)cc3C2=O)ccc1O | 
2.09 | C=CCCCCN(CCCCC=C)c1ccc2c(c1)C(=O)/C(=C/c1ccc(O)c(OC)c1)C2 | 
2.52 | COc1cc(/C=C2\Cc3ccc(NCCC(C)CCCC(C)C)cc3C2=O)ccc1O (stereo unspecified) | 
1.69 | CCN(CC)c1ccc2c(c1)C(=O)/C(=C/c1ccc(O)c(OC)c1)C2 | 
0.33 | COc1cc(/C=C2\Cc3ccc(N(CCCCCCCCCCCCO)CCCCCCCCCCCCO)cc3C2=O)ccc1O | T1/2 [4]: 3.89 h; T1/2 [5]: > 4 h; half-life at 10 µM [3]: 1.95 h; Ki [6]: 0.12 µM; half-life at 10 µM [7]: 3.68 h
